Results published in ChEMBL document CHEMBL1649236, “The structure of the dizinc subclass B2 metallo-beta-lactamase CphA reveals that the second inhibitory zinc ion binds in the histidine site” (Antimicrob Agents Chemother, 2009).

Legend:
[1] = compound: C[C@@H](O)[C@H]1C(=O)N2C(C(=O)O)=C(SCCNC=N)C[C@H]12; test: (§1) Ratio of Kcat to Km for Aeromonas hydrophila metallo-betalactamase CphA expressed in Escherichia coli BL21(DE3) by spectrophotometric analysis in presence of < 0.4 uM zinc ions
Method in brief: (§2)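 Steady-state kinetics (kcat, Km, kcat/Km) at 30°C in 15 mM cacodylate pH 6.5, no added Zn2+ (free [Zn2+] < 0.4 µM), enzyme as the mono-zinc form (one Zn per molecule). Substrates imipenem, nitrocefin and CENTA. N233A mutant from E. coli BL21 (DE3) pLysS Star, purified to homogeneity, mass checked by ESI-MS. Standard errors below 10%.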

[2] = compound: O=C(Cc1cccs1)N[C@@H]1C(=O)N2C(C(=O)O)=C(CSc3ccc([N+](=O)[O-])c(C(=O)O)c3)CS[C@H]12; test: as §1; method in brief: as §2
[3] = compound: O=C(Cc1cccs1)N[C@@H]1C(=O)N2C(C(=O)O)=C(/C=C/c3ccc([N+](=O)[O-])cc3[N+](=O)[O-])CS[C@H]12; test: as §1; method in brief: as §2
[4] = compound: C[C@@H](O)[C@H]1C(=O)N2C(C(=O)O)=C(SCCNC=N)C[C@H]12; test: (§3) Activity of Aeromonas hydrophila metallo-betalactamase CphA expressed in Escherichia coli BL21(DE3) by spectrophotometric analysis in presence of < 0.4 uM zinc ions; method in brief: as §2
[5] = compound: O=C(Cc1cccs1)N[C@@H]1C(=O)N2C(C(=O)O)=C(CSc3ccc([N+](=O)[O-])c(C(=O)O)c3)CS[C@H]12; test: as §3; method in brief: as §2
[6] = compound: O=C(Cc1cccs1)N[C@@H]1C(=O)N2C(C(=O)O)=C(/C=C/c3ccc([N+](=O)[O-])cc3[N+](=O)[O-])CS[C@H]12; test: as §3; method in brief: as §2

B1: Metallo-beta-lactamase type 2 (Aeromonas hydrophila), P26918 (protein)
chain: MMKGWMKCGLAGAVVLMASFWGGSVRAAGMSLTQVSGPVYVVEDNYYVQENSMVYFGAKGVTVVGATWTPDTARELHKLIKRVSRKPVLEVINTNYHTDRAGGNAYWKSIGAKVVSTRQTRDLMKSDWAEIVAFTRKGLPEYPDLPLVLPNVVHDGDFTLQEGKVRAFYAGPAHTPDGIFVYFPDEQVLYGNCILKEKLGNLSFADVKAYPQTLERLKAMKLPIKTVIGGHDSPLHGPELIDHYEALIKAAPQS
In the case of B1, the kcat/Km [1] is reported as 3.5e+06 M⁻¹ s⁻¹, the kcat/Km [2] is reported as “Not Active” and the kcat/Km [3] is reported as 6 M⁻¹ s⁻¹. The Km [4] was 340 µM, the kcat [4] was 1200 s⁻¹ and the Km [5] was “Not Active”. The kcat [5] was “Not Active”, the Km [6] was 1300 µM and the kcat [6] was 0.008 s⁻¹.
